Results taken from paper PMC9444296 (Investigative Radiology, 2022).

Key:
[1] = biological target: EDB protein fragment (Homo sapiens, UniProt P02751); experiment: Binding affinity by surface plasmon resonance; conditions: read-out: average binding affinity (Kd); SPR, n = 4
In short: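 EDB protein fragment desalted into 10 mM PBS pH 7.4, then amine-coupled to a CM5 chip active cell (25 μg/mL in 10 mM acetate pH 4.5, 3 min at 10 μL/min, about 1500 RU). Both cells were ethanolamine-blocked (pH 8.5, 7 min). Test compound (1.0 mM stock in 0.05% Tween-20/10 mM PBS pH 7.4 running buffer) was injected at varying concentrations for 120 s at 50 μL/min, with 5 min dissociation. Kd came from instrument evaluation software.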

[2] = Metabolic stability in CD1 mouse hepatocytes; type: in vitro ADME; conditions: 2 hours of incubation, LC-MS/MS
[3] = Plasma stability, human plasma; type: in vitro ADME; conditions: 0.5 mM, 37°C, HPLC; for average remaining percentage of intact MT218: n = 2
In short: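 Test compound at 0.5 mM was incubated in human, rat or dog plasma at 37°C for up to 48 h, with PBS as control. Samples were mixed with methanol, centrifuged, and the intact compound was quantified by analytical reversed-phase (C18) HPLC.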

[4] = Plasma protein binding, rat plasma; type: in vitro ADME; conditions: 37°C, 3 min, 10 kDa ultrafiltration, Gd by ICP-OES, n = 4
In short: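 Test compound at 50, 80 or 110 μM was incubated with human, dog or rat plasma (alongside HSA 40 mg/mL and PBS) at 37°C for 3 min. Mixtures were kept overnight and centrifuged to remove insolubles. Gd was measured by ICP-OES, and the binding ratio was taken as bound over total concentration.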

[5] = tested on: bone marrow of ICR mice; experiment: Micronucleus assay in ICR mice; type: in vivo, mouse; conditions: ICR mice, 1.39, 0.70, and 0.35 mmol/kg/d for 2 days
In short: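 Male ICR mice, 32 in total, were dosed once daily for 2 days: vehicle, 500 or 1000 mg/kg/d (6 per group) or 2000 mg/kg/d (8 mice). Cyclophosphamide monohydrate served as positive control. Bone marrow was collected about 22.5 h after the final dose and scored for micronuclei and for polychromatic to total erythrocytes.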

[6] = Gd remaining in rat tissues after toxicity study; type: in vivo; conditions: for Measured Concentration of Gd, Mean: day 29, ICP-MS
In short: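 Femur, abdominal skin, liver, brain, quadriceps, lung, heart, kidney, spleen, colon and jejunum were collected, and residual Gd was measured by ICP-MS.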

[7] = biological target: OCT2 (Homo sapiens, UniProt O15244); experiment: OCT2 inhibition, HEK293 cells; type: in vitro ADME; conditions: 1, 5, 10, 50, and 100 μM
Chain of OCT2 (O15244 whole entry): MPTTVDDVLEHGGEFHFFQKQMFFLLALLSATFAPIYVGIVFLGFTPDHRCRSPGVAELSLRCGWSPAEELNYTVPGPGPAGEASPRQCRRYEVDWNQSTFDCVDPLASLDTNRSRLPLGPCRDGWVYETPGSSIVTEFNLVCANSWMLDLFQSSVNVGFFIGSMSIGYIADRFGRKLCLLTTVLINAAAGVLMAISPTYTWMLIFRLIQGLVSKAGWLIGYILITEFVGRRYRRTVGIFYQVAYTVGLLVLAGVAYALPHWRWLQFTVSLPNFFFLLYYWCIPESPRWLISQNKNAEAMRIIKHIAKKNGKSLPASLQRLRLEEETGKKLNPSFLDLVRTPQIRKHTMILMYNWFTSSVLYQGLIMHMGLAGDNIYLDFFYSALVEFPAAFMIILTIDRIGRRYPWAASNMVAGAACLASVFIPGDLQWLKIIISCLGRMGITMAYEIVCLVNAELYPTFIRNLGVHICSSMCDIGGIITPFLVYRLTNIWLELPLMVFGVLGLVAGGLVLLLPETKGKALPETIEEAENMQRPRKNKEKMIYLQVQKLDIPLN

[8] = biological target: HRH1 (Homo sapiens, UniProt P35367); experiment: SAFETYscan E/IC50 assay, HRH1; type: biochemical; conditions: concentration range 0.005 to 100 μM
Chain of HRH1 (P35367 whole entry, the tested form may be a part): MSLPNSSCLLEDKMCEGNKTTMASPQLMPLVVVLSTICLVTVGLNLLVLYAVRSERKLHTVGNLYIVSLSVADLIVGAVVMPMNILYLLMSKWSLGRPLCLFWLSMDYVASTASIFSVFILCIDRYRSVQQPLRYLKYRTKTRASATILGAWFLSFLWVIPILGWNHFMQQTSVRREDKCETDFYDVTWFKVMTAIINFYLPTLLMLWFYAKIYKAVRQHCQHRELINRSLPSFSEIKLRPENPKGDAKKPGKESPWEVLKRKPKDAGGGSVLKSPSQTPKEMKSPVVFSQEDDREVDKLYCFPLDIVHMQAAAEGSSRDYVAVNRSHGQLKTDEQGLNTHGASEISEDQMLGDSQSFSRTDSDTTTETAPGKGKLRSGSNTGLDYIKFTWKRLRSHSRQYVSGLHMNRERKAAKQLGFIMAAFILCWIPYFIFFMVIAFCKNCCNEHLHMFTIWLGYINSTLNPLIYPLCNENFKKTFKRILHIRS
In short: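 Contract-laboratory in vitro panel of 78 targets, run in agonist and/or antagonist modes under provider SOPs over 0.005 to 100 μM. Panel formats included enzyme fragment complementation, FLIPR-based cellular assays, kinase binding and enzymatic assays.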

[9] = biological target: CYP2B6 (Homo sapiens, UniProt P20813); conditions: 0.01, 0.1, 1, 10, and 100 μM, pooled human liver microsomes 0.5 mg/mL
Chain of CYP2B6 (P20813 whole entry): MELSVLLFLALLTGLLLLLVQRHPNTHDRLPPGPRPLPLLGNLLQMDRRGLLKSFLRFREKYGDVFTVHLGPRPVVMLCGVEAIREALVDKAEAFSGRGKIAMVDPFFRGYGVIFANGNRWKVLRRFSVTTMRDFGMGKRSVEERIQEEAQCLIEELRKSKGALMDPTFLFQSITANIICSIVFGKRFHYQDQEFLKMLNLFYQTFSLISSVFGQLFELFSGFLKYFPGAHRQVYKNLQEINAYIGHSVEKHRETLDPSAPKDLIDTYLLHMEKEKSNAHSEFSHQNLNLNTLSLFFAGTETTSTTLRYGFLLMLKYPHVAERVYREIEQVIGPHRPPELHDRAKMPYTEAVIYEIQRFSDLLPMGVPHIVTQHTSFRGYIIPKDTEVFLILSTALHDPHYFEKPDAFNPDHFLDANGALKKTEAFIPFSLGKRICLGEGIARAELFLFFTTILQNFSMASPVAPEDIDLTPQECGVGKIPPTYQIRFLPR

[10] = biological target: OATP1B1 (Homo sapiens, UniProt Q9Y6L6); experiment: OATP1B1 inhibition, HEK293 cells; type: in vitro ADME; conditions: 1, 5, 10, 50, and 100 μM
Chain of OATP1B1 (Q9Y6L6 whole entry): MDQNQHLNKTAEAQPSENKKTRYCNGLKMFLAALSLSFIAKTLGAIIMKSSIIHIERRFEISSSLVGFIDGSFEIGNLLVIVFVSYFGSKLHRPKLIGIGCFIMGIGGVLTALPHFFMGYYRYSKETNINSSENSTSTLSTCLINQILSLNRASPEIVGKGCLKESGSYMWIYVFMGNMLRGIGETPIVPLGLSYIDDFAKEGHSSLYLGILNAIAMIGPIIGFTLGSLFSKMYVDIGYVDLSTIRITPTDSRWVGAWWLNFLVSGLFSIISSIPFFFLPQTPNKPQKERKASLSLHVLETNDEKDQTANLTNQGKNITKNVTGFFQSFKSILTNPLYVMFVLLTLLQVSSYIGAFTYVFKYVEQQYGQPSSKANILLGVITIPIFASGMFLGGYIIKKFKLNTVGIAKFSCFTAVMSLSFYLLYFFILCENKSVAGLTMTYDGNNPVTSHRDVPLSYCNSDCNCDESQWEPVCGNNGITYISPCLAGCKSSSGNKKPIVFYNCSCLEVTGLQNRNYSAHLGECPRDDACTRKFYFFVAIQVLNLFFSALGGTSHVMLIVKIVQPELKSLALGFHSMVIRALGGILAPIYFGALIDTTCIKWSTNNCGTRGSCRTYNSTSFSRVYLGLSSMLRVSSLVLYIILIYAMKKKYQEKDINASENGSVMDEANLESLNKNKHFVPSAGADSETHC

[11] = Metabolic stability in SD rat hepatocytes; type: in vitro ADME; conditions: 2 hours of incubation, LC-MS/MS
[12] = biological target: BCRP (Homo sapiens, UniProt Q9UNQ0); experiment: BCRP inhibition, membrane vesicles; type: in vitro ADME; conditions: 1, 5, 10, 50, and 100 μM
Chain of BCRP (Q9UNQ0 whole entry): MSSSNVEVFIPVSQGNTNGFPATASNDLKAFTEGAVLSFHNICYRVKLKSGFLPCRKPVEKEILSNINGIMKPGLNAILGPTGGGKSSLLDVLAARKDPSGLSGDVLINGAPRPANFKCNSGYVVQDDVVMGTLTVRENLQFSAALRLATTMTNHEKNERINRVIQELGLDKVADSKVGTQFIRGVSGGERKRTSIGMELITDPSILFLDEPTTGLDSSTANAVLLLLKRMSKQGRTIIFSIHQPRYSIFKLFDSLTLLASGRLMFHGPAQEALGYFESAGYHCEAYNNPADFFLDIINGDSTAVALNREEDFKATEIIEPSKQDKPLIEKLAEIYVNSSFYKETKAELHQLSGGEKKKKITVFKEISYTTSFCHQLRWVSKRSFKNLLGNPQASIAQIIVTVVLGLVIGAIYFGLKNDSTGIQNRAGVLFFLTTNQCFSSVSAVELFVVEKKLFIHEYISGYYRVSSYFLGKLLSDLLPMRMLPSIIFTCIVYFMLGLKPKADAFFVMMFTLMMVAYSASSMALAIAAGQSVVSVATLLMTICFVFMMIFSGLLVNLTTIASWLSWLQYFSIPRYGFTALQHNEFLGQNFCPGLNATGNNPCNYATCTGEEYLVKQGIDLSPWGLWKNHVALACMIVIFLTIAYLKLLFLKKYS

[13] = rats, single dose 1.39 mmol/kg, day 15, ICP-MS

Chain of EDB protein fragment (P02751 1271-1359 limits assumed): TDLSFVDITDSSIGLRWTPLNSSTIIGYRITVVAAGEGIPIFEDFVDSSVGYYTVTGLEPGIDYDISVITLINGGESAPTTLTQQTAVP

ZD2-N3-Gd(HP-DO3A) [MT218]
Kd [1]: 3.45 µM | remaining MT218 [2]: 50.6% | average remaining percentage of intact MT218 ([3]; 1 h): 83.47% | average remaining percentage of intact MT218 ([3]; 3 h): 48.79% | average remaining percentage of intact MT218 ([3]; 6 h): 12.87% | average remaining percentage of intact MT218 ([3]; 28 h): 5.21% | average remaining percentage of intact MT218 ([3]; 48 h): 3.97% | enzymatic degradation half-life (t1/2) [3]: 2.63 h | binding ratio to plasma proteins ([4]; 50 μM): 28.44% | binding ratio to plasma proteins ([4]; 80 μM): 27.12% | binding ratio to plasma proteins ([4]; 110 μM): 25.68% | incidence of micronuclei vs vehicle control [5]: no significant increase | ratio of polychromatic erythrocytes to total erythrocytes [5]: no significant decrease | Measured Concentration of Gd, Mean ([6]; Female rat, Bone, 0.15 mmol/kg/d daily IV 2 weeks): 0.19 μg/g Tissue | Measured Concentration of Gd, Mean ([6]; Female rat, Bone, 0.46 mmol/kg/d daily IV 2 weeks): 1.13 μg/g Tissue | Measured Concentration of Gd, Mean ([6]; Female rat, Bone, 1.39 mmol/kg/d daily IV 2 weeks): 4.90 μg/g Tissue | Measured Concentration of Gd, Mean ([6]; Female rat, Brain, 0.15 mmol/kg/d daily IV 2 weeks): BQL | Measured Concentration of Gd, Mean ([6]; Female rat, Brain, 0.46 mmol/kg/d daily IV 2 weeks): 0.03 μg/g Tissue | Measured Concentration of Gd, Mean ([6]; Female rat, Brain, 1.39 mmol/kg/d daily IV 2 weeks): 0.40 μg/g Tissue | Measured Concentration of Gd, Mean ([6]; Female rat, Colon, 0.15 mmol/kg/d daily IV 2 weeks): 0.15 μg/g Tissue | Measured Concentration of Gd, Mean ([6]; Female rat, Colon, 0.46 mmol/kg/d daily IV 2 weeks): 1.02 μg/g Tissue | Measured Concentration of Gd, Mean ([6]; Female rat, Colon, 1.39 mmol/kg/d daily IV 2 weeks): 3.44 μg/g Tissue | Measured Concentration of Gd, Mean ([6]; Female rat, Heart, 0.15 mmol/kg/d daily IV 2 weeks): BQL | Measured Concentration of Gd, Mean ([6]; Female rat, Heart, 0.46 mmol/kg/d daily IV 2 weeks): 3.17 μg/g Tissue | Measured Concentration of Gd, Mean ([6]; Female rat, Heart, 1.39 mmol/kg/d daily IV 2 weeks): 1.85 μg/g Tissue | Measured Concentration of Gd, Mean ([6]; Female rat, Jejunum, 0.15 mmol/kg/d daily IV 2 weeks): 0.23 μg/g Tissue | Measured Concentration of Gd, Mean ([6]; Female rat, Jejunum, 0.46 mmol/kg/d daily IV 2 weeks): 0.73 μg/g Tissue | Measured Concentration of Gd, Mean ([6]; Female rat, Jejunum, 1.39 mmol/kg/d daily IV 2 weeks): 3.26 μg/g Tissue | Measured Concentration of Gd, Mean ([6]; Female rat, Kidney, 0.15 mmol/kg/d daily IV 2 weeks): 26.46 μg/g Tissue | Measured Concentration of Gd, Mean ([6]; Female rat, Kidney, 0.46 mmol/kg/d daily IV 2 weeks): 100.81 μg/g Tissue | Measured Concentration of Gd, Mean ([6]; Female rat, Kidney, 1.39 mmol/kg/d daily IV 2 weeks): 346.00 μg/g Tissue | Measured Concentration of Gd, Mean ([6]; Female rat, Liver, 0.15 mmol/kg/d daily IV 2 weeks): 0.31 μg/g Tissue | Measured Concentration of Gd, Mean ([6]; Female rat, Liver, 0.46 mmol/kg/d daily IV 2 weeks): 1.03 μg/g Tissue | Measured Concentration of Gd, Mean ([6]; Female rat, Liver, 1.39 mmol/kg/d daily IV 2 weeks): 4.11 μg/g Tissue | Measured Concentration of Gd, Mean ([6]; Female rat, Lung, 0.15 mmol/kg/d daily IV 2 weeks): 0.20 μg/g Tissue | Measured Concentration of Gd, Mean ([6]; Female rat, Lung, 0.46 mmol/kg/d daily IV 2 weeks): 1.27 μg/g Tissue | Measured Concentration of Gd, Mean ([6]; Female rat, Lung, 1.39 mmol/kg/d daily IV 2 weeks): 3.86 μg/g Tissue | Measured Concentration of Gd, Mean ([6]; Female rat, Muscle, 0.15 mmol/kg/d daily IV 2 weeks): 0.03 μg/g Tissue | Measured Concentration of Gd, Mean ([6]; Female rat, Muscle, 0.46 mmol/kg/d daily IV 2 weeks): 0.21 μg/g Tissue | Measured Concentration of Gd, Mean ([6]; Female rat, Muscle, 1.39 mmol/kg/d daily IV 2 weeks): 1.27 μg/g Tissue | Measured Concentration of Gd, Mean ([6]; Female rat, Skin, 0.15 mmol/kg/d daily IV 2 weeks): 0.14 μg/g Tissue | Measured Concentration of Gd, Mean ([6]; Female rat, Skin, 0.46 mmol/kg/d daily IV 2 weeks): 1.26 μg/g Tissue | Measured Concentration of Gd, Mean ([6]; Female rat, Skin, 1.39 mmol/kg/d daily IV 2 weeks): 4.56 μg/g Tissue | Measured Concentration of Gd, Mean ([6]; Female rat, Spleen, 0.15 mmol/kg/d daily IV 2 weeks): 0.32 μg/g Tissue | Measured Concentration of Gd, Mean ([6]; Female rat, Spleen, 0.46 mmol/kg/d daily IV 2 weeks): 1.41 μg/g Tissue | Measured Concentration of Gd, Mean ([6]; Female rat, Spleen, 1.39 mmol/kg/d daily IV 2 weeks): 4.69 μg/g Tissue | Measured Concentration of Gd, Mean ([6]; Male rat, Bone, 0.15 mmol/kg/d daily IV 2 weeks): 0.28 μg/g Tissue | Measured Concentration of Gd, Mean ([6]; Male rat, Bone, 0.46 mmol/kg/d daily IV 2 weeks): 0.70 μg/g Tissue | Measured Concentration of Gd, Mean ([6]; Male rat, Bone, 1.39 mmol/kg/d daily IV 2 weeks): 5.85 μg/g Tissue | Measured Concentration of Gd, Mean ([6]; Male rat, Brain, 0.15 mmol/kg/d daily IV 2 weeks): BQL | Measured Concentration of Gd, Mean ([6]; Male rat, Brain, 0.46 mmol/kg/d daily IV 2 weeks): 0.07 μg/g Tissue | Measured Concentration of Gd, Mean ([6]; Male rat, Colon, 0.15 mmol/kg/d daily IV 2 weeks): 0.18 μg/g Tissue | Measured Concentration of Gd, Mean ([6]; Male rat, Colon, 0.46 mmol/kg/d daily IV 2 weeks): 0.79 μg/g Tissue | Measured Concentration of Gd, Mean ([6]; Male rat, Colon, 1.39 mmol/kg/d daily IV 2 weeks): 3.92 μg/g Tissue | Measured Concentration of Gd, Mean ([6]; Male rat, Heart, 0.15 mmol/kg/d daily IV 2 weeks): 0.14 μg/g Tissue | Measured Concentration of Gd, Mean ([6]; Male rat, Heart, 0.46 mmol/kg/d daily IV 2 weeks): 1.72 μg/g Tissue | Measured Concentration of Gd, Mean ([6]; Male rat, Heart, 1.39 mmol/kg/d daily IV 2 weeks): 2.56 μg/g Tissue | Measured Concentration of Gd, Mean ([6]; Male rat, Jejunum, 0.15 mmol/kg/d daily IV 2 weeks): 0.17 μg/g Tissue | Measured Concentration of Gd, Mean ([6]; Male rat, Jejunum, 0.46 mmol/kg/d daily IV 2 weeks): 0.73 μg/g Tissue | Measured Concentration of Gd, Mean ([6]; Male rat, Jejunum, 1.39 mmol/kg/d daily IV 2 weeks): 3.72 μg/g Tissue | Measured Concentration of Gd, Mean ([6]; Male rat, Kidney, 0.15 mmol/kg/d daily IV 2 weeks): 15.15 μg/g Tissue | Measured Concentration of Gd, Mean ([6]; Male rat, Kidney, 0.46 mmol/kg/d daily IV 2 weeks): 70.70 μg/g Tissue | Measured Concentration of Gd, Mean ([6]; Male rat, Kidney, 1.39 mmol/kg/d daily IV 2 weeks): 519.85 μg/g Tissue | Measured Concentration of Gd, Mean ([6]; Male rat, Liver, 0.15 mmol/kg/d daily IV 2 weeks): 0.22 μg/g Tissue | Measured Concentration of Gd, Mean ([6]; Male rat, Liver, 0.46 mmol/kg/d daily IV 2 weeks): 1.96 μg/g Tissue | Measured Concentration of Gd, Mean ([6]; Male rat, Liver, 1.39 mmol/kg/d daily IV 2 weeks): 4.85 μg/g Tissue | Measured Concentration of Gd, Mean ([6]; Male rat, Lung, 0.15 mmol/kg/d daily IV 2 weeks): BQL | Measured Concentration of Gd, Mean ([6]; Male rat, Lung, 0.46 mmol/kg/d daily IV 2 weeks): 1.33 μg/g Tissue | Measured Concentration of Gd, Mean ([6]; Male rat, Lung, 1.39 mmol/kg/d daily IV 2 weeks): 4.83 μg/g Tissue | Measured Concentration of Gd, Mean ([6]; Male rat, Muscle, 0.15 mmol/kg/d daily IV 2 weeks): BQL | Measured Concentration of Gd, Mean ([6]; Male rat, Muscle, 0.46 mmol/kg/d daily IV 2 weeks): 0.22 μg/g Tissue | Measured Concentration of Gd, Mean ([6]; Male rat, Muscle, 1.39 mmol/kg/d daily IV 2 weeks): 1.15 μg/g Tissue | Measured Concentration of Gd, Mean ([6]; Male rat, Skin, 0.15 mmol/kg/d daily IV 2 weeks): 0.13 μg/g Tissue | Measured Concentration of Gd, Mean ([6]; Male rat, Skin, 0.46 mmol/kg/d daily IV 2 weeks): 0.95 μg/g Tissue | Measured Concentration of Gd, Mean ([6]; Male rat, Skin, 1.39 mmol/kg/d daily IV 2 weeks): 2.31 μg/g Tissue | Measured Concentration of Gd, Mean ([6]; Male rat, Spleen, 0.15 mmol/kg/d daily IV 2 weeks): 0.37 μg/g Tissue | Measured Concentration of Gd, Mean ([6]; Male rat, Spleen, 0.46 mmol/kg/d daily IV 2 weeks): 1.12 μg/g Tissue | Measured Concentration of Gd, Mean ([6]; Male rat, Spleen, 1.39 mmol/kg/d daily IV 2 weeks): 6.04 μg/g Tissue | Gd concentration in other tissues relative to the kidney concentration [6, 13]: < 1/20 | Gd in the brain and muscles [6, 13]: not detected | inhibition of OCT2 transporter activity [7]: no inhibition potential | inhibition rate [8]: 17.77% | inhibition of CYP2B6 activity [9]: did not inhibit | inhibition of OATP1B1 transporter activity [10]: no inhibition potential | remaining MT218 [11]: 67.5% | inhibition of BCRP transporter activity [12]: no inhibition potential
